In ChEMBL document CHEMBL4152256, “Structure-activity relationship of new antimalarial 1-aryl-3-susbtituted propanol derivatives: Synthesis, preliminary toxicity profiling, parasite life cycle stage studies, target exploration, and targeted delivery” (Eur J Med Chem, 2018):
Calls of active or inactive are those of the source. The calls are words filed in the database; no cut-off is given here.

Key:
[1] = Genotoxicity in Salmonella typhimurium TA1535 harboring pSK1002 assessed as umu gene induction at 0.25 mg/ml in absence of Sprague-Dawley rat liver S9 fraction after by SOS/umu assay relative to control; format: toxicity, organism-based; conditions: salmonella enterica subsp. enterica serovar typhimurium, read-out: FC
[2] = Genotoxicity in Salmonella typhimurium TA1535 harboring pSK1002 assessed as umu gene induction at 0.008 mg/ml in absence of Sprague-Dawley rat liver S9 fraction after by SOS/umu assay relative to control; format: toxicity, organism-based; conditions: salmonella enterica subsp. enterica serovar typhimurium, read-out: FC
[3] = Genotoxicity in Salmonella typhimurium TA1535 harboring pSK1002 assessed as survival at 0.031 mg/ml in presence of Sprague-Dawley rat liver S9 fraction after by SOS/umu assay relative to control; format: toxicity, organism-based; conditions: salmonella enterica subsp. enterica serovar typhimurium, read-out: Survival
[4] = Genotoxicity in Salmonella typhimurium TA1535 harboring pSK1002 assessed as umu gene induction at 0.004 mg/ml in presence of Sprague-Dawley rat liver S9 fraction after by SOS/umu assay relative to control; format: toxicity, organism-based; conditions: salmonella enterica subsp. enterica serovar typhimurium, read-out: FC
[5] = Genotoxicity in Salmonella typhimurium TA1535 harboring pSK1002 assessed as survival at 0.25 mg/ml in presence of Sprague-Dawley rat liver S9 fraction after by SOS/umu assay relative to control; format: toxicity, organism-based; conditions: salmonella enterica subsp. enterica serovar typhimurium, read-out: Survival
Plasmodium berghei [6] = experiment: Antiplasmodial activity against GFP-fused Plasmodium berghei sporozoites infected in human HepG2A16 cells treated simultaneously with infection by fluorescence microscopic analysis; format: functional, organism-based
Procedure, shortened: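 HepG2-A16 cells (3 × 10^4/well, collagen-coated) infected with PbGFP sporozoites (5 × 10^3 to 1 × 10^4/well) and treated at the same time. Top concentration 10 µg/mL in DMEM, seven serial dilutions. Medium and compound renewed at 3 h and every 24 h. After 40 h at 37 °C: methanol fixation, anti-Plasmodium Hsp70 immunolabeling, Alexa 594 secondary, DAPI; high-content imaging.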

[7] = Genotoxicity in Salmonella typhimurium TA1535 harboring pSK1002 assessed as survival at 0.004 mg/ml in presence of Sprague-Dawley rat liver S9 fraction after by SOS/umu assay relative to control; format: toxicity, organism-based; conditions: salmonella enterica subsp. enterica serovar typhimurium, read-out: Survival
[8] = Genotoxicity in Salmonella typhimurium TA1535 harboring pSK1002 assessed as survival at 0.5 mg/ml in absence of Sprague-Dawley rat liver S9 fraction after by SOS/umu assay relative to control; format: toxicity, organism-based; conditions: salmonella enterica subsp. enterica serovar typhimurium, read-out: Survival
[9] = Genotoxicity in Salmonella typhimurium TA1535 harboring pSK1002 assessed as survival at 0.25 mg/ml in absence of Sprague-Dawley rat liver S9 fraction after by SOS/umu assay relative to control; format: toxicity, organism-based; conditions: salmonella enterica subsp. enterica serovar typhimurium, read-out: Survival
[10] = Genotoxicity in Salmonella typhimurium TA1535 harboring pSK1002 assessed as survival at 0.5 mg/ml in presence of Sprague-Dawley rat liver S9 fraction after by SOS/umu assay relative to control; format: toxicity, organism-based; conditions: salmonella enterica subsp. enterica serovar typhimurium, read-out: Survival
[11] = Genotoxicity in Salmonella typhimurium TA1535 harboring pSK1002 assessed as umu gene induction at 0.25 mg/ml in presence of Sprague-Dawley rat liver S9 fraction after by SOS/umu assay relative to control; format: toxicity, organism-based; conditions: salmonella enterica subsp. enterica serovar typhimurium, read-out: FC
[12] = Selectivity index, ratio of CC50 for human HepG2A16 cells by MTT assay to IC50 for multidrug-resistant Plasmodium falciparum FCR-3; format: toxicity; conditions: for selectivity ratio: HepG2A16 cells, read-out: Ratio CC50/IC50
Procedure, shortened: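 HepG2-A16 human hepatoma cells were tested by MTT viability assay to give CC50. Blood-stage activity was measured against the multidrug-resistant P. falciparum FCR-3 strain by [3H]-hypoxanthine incorporation to give IC50. SI = CC50 HepG2 / FCR-3 IC50.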

[13] = Genotoxicity in Salmonella typhimurium TA1535 harboring pSK1002 assessed as umu gene induction at 0.5 mg/ml in presence of Sprague-Dawley rat liver S9 fraction after by SOS/umu assay relative to control; format: toxicity, organism-based; conditions: salmonella enterica subsp. enterica serovar typhimurium, read-out: FC
[14] = Genotoxicity in Salmonella typhimurium TA1535 harboring pSK1002 assessed as umu gene induction at 0.5 mg/ml in absence of Sprague-Dawley rat liver S9 fraction after by SOS/umu assay relative to control; format: toxicity, organism-based; conditions: salmonella enterica subsp. enterica serovar typhimurium, read-out: FC
[15] = Genotoxicity in Salmonella typhimurium TA1535 harboring pSK1002 assessed as survival at 0.016 mg/ml in presence of Sprague-Dawley rat liver S9 fraction after by SOS/umu assay relative to control; format: toxicity, organism-based; conditions: salmonella enterica subsp. enterica serovar typhimurium, read-out: Survival
[16] = Solubility of the compound in DSPC:cholesterol:DSPE-PEG2000-Mal:DOPE-Rho lipid mixture at 250 uM; format: physicochemical
Procedure, shortened: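 Compound added at 250 µM drug to the initial liposome lipid mixture (10 mM total lipid); precipitation and UV-visible absorbance above 300 nm assessed after encapsulation, removal of unencapsulated material and extraction with 1% w/v SDS in RPMI-A.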

Plasmodium berghei [17] = experiment: Antiplasmodial activity against Plasmodium berghei ANKA infected in mouse assessed as inhibition of parasitemia at 50 mg/kg/day, po for 4 consecutive days starting from 2 hrs post infection by MSF assay relative to control; format: functional
Procedure, shortened: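 Swiss male mice (20 ± 2 g) infected ip with 10^7 P. berghei ANKA parasitized cells (day 0). Five per group dosed orally 2 h after infection and daily on days 0–3. Test compounds at 50 mg/kg/day in water:DMSO; chloroquine diphosphate at 3 mg/kg/day; vehicle controls. Parasitemia measured on day 4 by MSF assay; survival checked daily.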

Plasmodium falciparum [18] = experiment: Antiplasmodial activity against Plasmodium falciparum D6 after 72 hrs by MSF assay; format: functional, organism-based; conditions: D6, 72 h
Procedure, shortened: (§1)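 D6 and C235 strains from the Walter Reed Army Institute of Research were tested by the Malaria SYBR Green-I fluorescence assay.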

Plasmodium falciparum [19] = experiment: Antiplasmodial activity against multidrug-resistant Plasmodium falciparum C235 after 72 hrs by MSF assay; format: functional, organism-based; conditions: C235, 72 h; procedure, shortened: as §1
Plasmodium berghei [20] = experiment: Antiplasmodial activity against Plasmodium berghei ANKA infected in mouse assessed as mouse survival time at 50 mg/kg/day, po for 4 consecutive days starting from 2 hrs post infection by MSF assay; format: functional
Procedure, shortened: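 Swiss male mice (20 ± 2 g) infected i.p. with 10^7 P. berghei ANKA parasitized cells in 0.1 mL 0.9% saline (day 0). Oral dosing began 2 h post-infection and continued daily on days 0–3, five mice per batch. Test drugs were given at 50 mg/kg/day in water:DMSO and chloroquine diphosphate at 3 mg/kg/day; a vehicle control was included. Survival was checked daily, and parasitemia was read on day 4 by modified MSF assay.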

[21] = Plasmodium berghei, HepG2A16, read-out: IC50

Row | Structure (SMILES) | fold induction at 0.25 mg/ml [1] | fold induction at 0.008 mg/ml [2] | viability at 0.031 mg/ml [3] [%] | fold induction at 0.004 mg/ml [4] | viability at 0.25 mg/ml [5] [%] | IC50 (Plasmodium berghei [6]) | viability at 0.004 mg/ml [7] [%] | viability at 0.5 mg/ml [8] [%] | viability at 0.25 mg/ml [9] [%] | viability at 0.5 mg/ml [10] [%] | fold induction at 0.25 mg/ml [11] | selectivity ratio [12] | fold induction at 0.5 mg/ml [13] | fold induction at 0.5 mg/ml [14] | viability at 0.016 mg/ml [15] [%] | solubility [16] | inhibition in vivo at 50 mg/kg/day (Plasmodium berghei [17]) [%] | IC50 (Plasmodium falciparum [18]) [nM] | IC50 (Plasmodium falciparum [19]) [nM] | MSD (Plasmodium berghei [20]) [days] | other results
1 | OC(CCN1CC=C(c2ccc(F)cc2)CC1)c1ccc2c(c1)OCO2 (stereo not given) | 0.7 | 0.7 | 137 | 0.9 | 96 | Not Active | 105 | 81.4 | 128 | 87.1 | 1 | 97 | 0.9 | 0.9 | 92 | – | – | – | – | – | –
2 | OC(CCN1CCN(c2ccccc2C(F)(F)F)CC1)c1ccc(F)cc1 (stereo not given) | 0.5 | 0.8 | 86.7 | 1.1 | 24.6 | – | 92.9 | 129 | 70.1 | 37.2 | 1.3 | 1 | 1.2 | 0.2 | 87.9 | Insoluble | – | – | – | – | –
3 | Oc1ccc(C(O)CCN2CC=C(c3ccc(F)cc3)CC2)cc1 (stereo not given) | – | 1.1 | 110 | 0.5 | – | Not Active | 112 | – | – | – | – | 88 | – | – | 120 | – | – | – | – | – | –
4 | N#Cc1ccc(N2CCC(NCCC(O)c3ccc(F)c4ccccc34)CC2)c(C(F)(F)F)c1 (stereo in doubt; 72) | – | 0.8 | 35 | 0.7 | – | – | 136 | – | – | – | – | – | – | – | 36.3 | Soluble | 80.4 | 80 | 120 | 10 | IC50 (Plasmodium berghei [6]; [21]): 2700 nM; Ratio CC50/IC50 [12]: 78
5 | OC(CCN1CCN(C(c2ccccc2)c2ccccc2)CC1)c1ccc(F)c2ccccc12 (stereo not given) | – | 1.4 | 95.2 | 0.8 | – | – | 111 | – | – | – | – | 60 | – | – | 99.6 | Insoluble | – | 100 | 170 | 9 | IC50 (Plasmodium berghei [6]; [21]): 5420 nM; inhibition (Plasmodium berghei [17]): inactive
6 | OC(CCN1CCN(C(c2ccccc2)c2ccccc2)CC1)c1ccc(F)c(F)c1 (stereo not given) | – | 1.2 | 103 | 0.9 | – | Not Active | 87.6 | – | – | – | – | 147 | – | – | 94.9 | Insoluble | – | – | – | 9 | inhibition (Plasmodium berghei [17]): inactive
7 | N#Cc1ccc(N2CCC(NCCC(O)c3ccc(F)c4ccccc34)CC2)c(Cl)c1 (stereo not given) | – | 0.8 | – | 0.5 | – | – | 169 | – | – | – | – | 88 | – | – | 38.5 | – | ≤ 50 | 120 | 170 | 10 | IC50 (Plasmodium berghei [6]; [21]): 3410 nM
8 | N#Cc1ccc(C(O)CCN2CC=C(c3ccc(F)cc3)CC2)cc1 (stereo not given) | 1.2 | 1.1 | 130 | 0.8 | 95.1 | – | 122 | 66.5 | 75.8 | 99.1 | 1.1 | 62 | 0.9 | 1.2 | 126 | – | – | – | – | – | –
9 | COc1ccccc1C1=CCN(CCC(O)c2ccc(F)c3ccccc23)CC1 (stereo not given) | 0.1 | 0.8 | 124 | 0.8 | 182 | Not Active | 91.1 | – | 233 | – | 0.2 | 14 | – | – | 84 | Insoluble | – | 150 | 230 | – | –
10 | N#Cc1ccc(N2CCC(NCCC(O)c3ccc(F)c4ccccc34)CC2)c(Br)c1 (stereo not given) | – | 2.2 | 35.3 | 0.9 | – | – | 97.5 | – | – | – | – | 141 | – | – | 80.2 | – | ≤ 50 | 120 | 150 | 10 | –
11 | COc1ccccc1N1CCN(CCC(O)c2ccc(F)c3ccccc23)CC1 (stereo not given) | 0.3 | 1.3 | 129 | 0.8 | 115 | Not Active | 102 | – | 147 | – | 0.4 | 138 | – | – | 92.4 | Insoluble | ≤ 50 | 280 | 410 | 10 | –
12 | OC(CCN1CCN(c2ccc(F)cc2)CC1)c1ccc(F)c2ccccc12 (stereo not given) | 1.1 | 0.5 | 140 | 0.8 | 66.2 | – | 95.6 | 196 | 51.2 | 112 | 0.9 | 7 | 1.2 | 0.6 | 72.4 | – | – | – | – | – | –
13 | COc1ccccc1N1CCN(CCC(O)c2ccc(F)cc2)CC1 (stereo in doubt; 66) | 1.1 | 1 | 99.2 | 1 | 90.4 | Not Active | 93.1 | – | 98.8 | – | 1 | – | – | – | 82.8 | Insoluble | 96.4 | 6320 | 7260 | 12 | Ratio CC50/IC50 [12]: 103
